Laboratory results as given in PubChem BioAssay.
Calls of active or inactive are those of the source.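 Rule for the calls: active = viability at or below 30% in both replicate assays; inconclusive = viability at or below 30% in just one of the two assays; inactive = the rest.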

assay: HUVEC growth inhibition – cell-based, human, primary screen (AID 575); conditions: HUVEC proliferation, CellTiter-Glo luminescence, 72 h; at 10 µM; active compounds read low;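 note: 100% = median of untreated cell wells with 0.1% DMSO on each plate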
Summary of the method: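 Material: primary human umbilical vein endothelial cells / Schedule: 72 h exposure, 37 °C, 5% CO2, 30 min RT equilibration / Signal: ATP-based CellTiter-Glo luminescent read / Read-out basis: percent of median DMSO-control luminescence / Control set: 32 DMSO-only cell-control wells (high), 32 MePR drug-control wells (low) per plate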

SMILES	viability
CC(=O)Nc1ccc(S(=O)(=O)N2CCN(C(C)CCc3ccccc3)CC2)cc1 (configuration not stated)	97.8% (inactive)
COc1ccc(NC(=O)Nc2cc(C)ccc2OC)cc1	96.1% (inactive)
O=C(CNS(=O)(=O)c1ccc(Br)s1)N1CCCC1	98.7% (inactive)
Cn1c(=N)n(CC(=O)O)c2ccccc21	91.5% (inactive)
CC(C)(C)Nc1nc(OCC(F)(F)F)nc(OCC(F)(F)F)n1	98.8% (inactive)
COc1cc(CC(=O)Nc2ncc(C)s2)cc(OC)c1OC	90.8% (inactive)
Cc1ccc(NC2=NC3(CCCCC3)N=C(N)N2)c(C)c1	87.9% (inactive)
C=CCSc1nnc(-c2ccccc2NC(C)=O)c(=O)[nH]1	105% (inactive)
CC1CCN(CCCNC(=O)c2cn(C)c3ccc(S(=O)(=O)N4CCCC4)cc3c2=O)CC1	96.9% (inactive)
C=CCOc1ccc(/C(O)=C2\C(=O)C(=O)N(CCOC)C2c2cccnc2)cc1 (configuration not stated)	107% (inactive)
Cc1cccc(C(=O)N2CCC(n3nnc4cc(F)ccc43)CC2)c1	92.6% (inactive)
CC(C)Oc1ccc(N2CC(C(=O)Nc3ccccc3F)CC2=O)cc1 (configuration not stated)	92.6% (inactive)
O=C(CSc1ncc(-c2ccc(F)cc2)[nH]1)N1CCCCC1	92.6% (inactive)
CCCNC(=O)Nc1ccccc1C(=O)Nc1ccc(OC)cc1	85.7% (inactive)
COc1ccccc1OCC(=O)NCC1CCCCC1	93.2% (inactive)
Cc1ccccc1NC(=O)CSc1nc(N)c(C#N)c(-c2cccs2)c1C#N	72.3% (inactive)
c1ccc(CCc2nc(-c3cccnc3)no2)cc1	108% (inactive)
